The species named for series [1] is Mus musculus. The series is described as follows: Effect on glial GABA(1 uM) uptake was measured using astrocytes cultured from cerebral cortices of new born mice. Type of series: functional, organism-based.
The species named for series [2] is Mus musculus. The series is described as follows: Effect on neuronal GABA(1 uM) uptake was measured using neurons cultured from cerebral cortices of 15-day-old mouse embryos. Type of series: functional, organism-based.
The species entered for a further series is Rattus norvegicus. Nature of the series: Inhibition of GABA uptake into crude synaptosomes prepared from adult rat brain. Type of series: functional. In outline:
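Crude synaptosomes from adult rat brain were preincubated with inhibitor for 10 min at 20 °C. Uptake was then run at 0.05 μM GABA.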

The nature of series [3]: The apparent partition coefficient(D) in n-octanol-0.05 M phosphate buffer (pH 7.4) at 21 degree celsius. Type of series: physicochemical. Summed up:
(§1)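 Organic and aqueous phases were mutually saturated at 21 °C. Compound was dissolved in the aqueous buffer at (2–3) × 10^-5 M and shaken 10–15 min to equilibrium. Phases were separated by centrifugation for 3–5 min. Aqueous concentration before and after distribution was measured by HPLC, and D was reported as log D.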

A short description of series [4]: Hydrolysis was studied in 0.02 M phosphate buffer containing 80% human plasma (pH 7.4) at 37 degree celsius; stable. The format is ADME, cell-free. In outline:
(§2)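 Initial compound concentration was (2–3) × 10^-5 M, held at 37 °C. Samples taken over time were deproteinized with EtOH and centrifuged 3–5 min. Supernatant was analyzed by RP-HPLC at 220 nm; half-life was derived from residual compound over time.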

The nature of series [5]: Hydrolysis was studied in 0.02 M aqueous phosphate buffer (pH 7.4) at 37 degree celsius; stable. Type of series: ADME. In outline:
(§3)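 Prodrug stock in MeCN–H2O was added to prewarmed buffer, giving (2–3) × 10^-5 M final. Tubes were held at 37 ± 0.2 °C and sampled over time for RP-HPLC at 220 nm, quantified by peak area against standards. Pseudo-first-order rate constants came from slopes of log residual prodrug versus time, expressed as t1/2.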

A short description of series [6]: The apparent partition coefficient(D) in cyclohexane-0.05 M phosphate buffer (pH 7.4) at 21 degree celsius. Type of series: physicochemical. In outline: as §1
Series [7] can be described thus: Hydrolysis was studied in 0.02 M phosphate buffer containing 80% human plasma (pH 7.4) at 37 degree celsius. The format is ADME, cell-free. Summed up:
as §2

The nature of series [8]: Hydrolysis was studied in 0.02 M aqueous phosphate buffer (pH 7.4) at 37 degree celsius. The format is ADME. Summed up: as §3

Data on 19 molecules can be found in ChEMBL document CHEMBL1132551, “Selective inhibitors of glial GABA uptake: synthesis, absolute stereochemistry, and pharmacology of the enantiomers of 3-hydroxy-4-amino-4,5,6,7-tetrahydro-1,2-benzisoxazole (exo-THPO) and analogues” (J Med Chem, 1999).

`CN(C)C1CCCc2onc(O)c21` (stereo not drawn): the 50% inhibitory concentration (IC50) (usually the concentration that gives 50% inhibition) in the series filed under Mus musculus [1] was > 500 µM; in the series listed under Mus musculus [2] it was > 1000 µM; in the series filed under Rattus norvegicus it was 291 µM.
`Oc1noc2c1C(N1CCCC1)CCC2` (stereo not drawn): the IC50 is > 500 µM in the series listed under Mus musculus [1], > 1000 µM in the series listed under Mus musculus [2] and 201 µM in the series listed under Rattus norvegicus.
Turning to `NC1CCCc2snc(O)c21` (stereo not drawn), the IC50 in the series filed under Mus musculus [1] is > 500 µM; in the series listed under Mus musculus [2], > 1000 µM; in the series filed under Rattus norvegicus it was 290 µM.
Regarding `Oc1noc2c1CNCC2`, the values for the half-maximal inhibitory concentration (IC50) in the series filed under Mus musculus [1], in the series listed under Mus musculus [2] and in the series listed under Rattus norvegicus were 268 µM, 530 µM and 162 µM, respectively.
As for `CNC1CCCc2onc(O)c21` (stereo not drawn), the logD (in general, lipophilicity at a set pH, counting ionised and neutral species) in series [3] is -2.3. For the same molecule, the T1/2 entry in series [4] and in series [5] was “stable” in each case. Also, the values for the IC50 in the series filed under Mus musculus [1], in the series filed under Mus musculus [2] and in the series listed under Rattus norvegicus were 28 µM, 423 µM and 63 µM, respectively.
Take `CC(=O)OCCNC1CCCc2onc(O)c21` (stereo not drawn): the concentration for half-maximal inhibition (IC50) is > 500 µM in the series filed under Mus musculus [1], > 1000 µM in the series filed under Mus musculus [2] and 125 µM in the series listed under Rattus norvegicus.
`CNC1CCCc2snc(O)c21` (stereo not drawn): the concentration for half-maximal inhibition (IC50) in the series filed under Mus musculus [1] was > 500 µM; in the series listed under Mus musculus [2] it was > 1000 µM; in the series listed under Rattus norvegicus, 242 µM.
Regarding `C=CCNC1CCCc2onc(O)c21` (stereo not drawn), the results for the half-inhibitory concentration (IC50) in the series listed under Mus musculus [1], in the series listed under Mus musculus [2] and in the series filed under Rattus norvegicus were > 500 µM, > 1000 µM and 98 µM, respectively.
On to `NC1CCCc2onc(O)c21` (stereo not drawn), for which the 50% inhibitory concentration (IC50) in the series filed under Mus musculus [1] turned out to be 208 µM; in the series listed under Mus musculus [2], 883 µM; in the series listed under Rattus norvegicus, 181 µM.
Consider `N[C@@H]1CCCc2onc(O)c21`, for which the half-inhibitory concentration (IC50) in the series filed under Mus musculus [1] worked out at 281 µM; in the series filed under Mus musculus [2], 681 µM; in the series listed under Rattus norvegicus it was 118 µM.
For `CCNC1CCCc2onc(O)c21` (stereo not drawn) the same measures were 278 µM, 391 µM and 105 µM.
For `O=C(O)[C@@H]1CCCNC1` [(R)-NIPECOTIC ACID], the 50% inhibitory concentration (IC50) in the series listed under Mus musculus [1] was determined as 16 µM; in the series filed under Mus musculus [2], 12 µM; in the series listed under Rattus norvegicus, 5 µM.
Consider `CNC1CCCc2on(COC(=O)C(C)(C)C)c(=O)c21` (stereo not drawn), for which the log distribution coefficient (logD) in series [6] was -1.4; in series [3], 0.05. The half-life – broadly, the time needed for the level to fall by half in the phase considered – in series [7] is 0.117 h; in series [8] it was 267 h.
In the case of `CN[C@H]1CCCc2onc(O)c21`, the IC50 in the series listed under Rattus norvegicus is > 300 µM.
With `O=C(O)C1=CCCNC1` [GUVACINE], the IC50 was found to be 29 µM in the series listed under Mus musculus [1], 32 µM in the series listed under Mus musculus [2] and 12 µM in the series listed under Rattus norvegicus.
On to `N[C@H]1CCCc2onc(O)c21`, for which, in the series filed under Rattus norvegicus, the IC50 was > 300 µM.
As for `OCCNC1CCCc2onc(O)c21` (stereo not drawn), the IC50 in the series listed under Mus musculus [1] was > 500 µM; in the series filed under Mus musculus [2], > 1000 µM; in the series listed under Rattus norvegicus, 173 µM.
As for `CNC1CCCc2onc(OCOC(=O)C(C)(C)C)c21` (stereo not drawn), the logD in series [6] was -0.17; in series [3], 0.65. The figures for the half-life in series [7] and in series [8] were 0.25 h and 75 h, respectively.
With `CN[C@@H]1CCCc2onc(O)c21`, the IC50 amounted to 60 µM in the series listed under Mus musculus [1], 510 µM in the series listed under Mus musculus [2] and 39 µM in the series listed under Rattus norvegicus.
